One may read the IC50 as the point on the concentration scale where inhibition reaches its midpoint.

In this assay the test system is Botrytis cinerea. Briefly: Fungicidal activity against Botryotinia fuckeliana assessed as inhibition of spore germination at 25 degC after 6 hr by microscopic analysis. Type of assay: functional, organism-based. The method in brief: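 B. cinerea strain from a university plant disease institute, grown 2 weeks at 20 °C on PDA; conidia scraped into sterile water, filtered through cheesecloth, suspended in 0.1% Tween 20 and adjusted to 1.0 × 10⁶ spores/mL. Samples taken up in methanol and diluted in sterile water to a concentration series (methanol <1% final); 1% methanol control. 10 μL spore–sample aliquots on glass slides in triplicate, moist chamber, germination scored microscopically.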

Structures are written as SMILES. ≈ marks a conversion by molar mass, not a printed value.

On to `C=C(C)n1c(=O)n(C(=O)c2ccco2)c2ccccc21`, for which the IC50 is 104 µg/mL (≈ 387 µM).

Take `C=C(C)n1c(=O)n(C(=O)c2ccncc2)c2ccccc21`: the IC50 was 152 µg/mL (≈ 544 µM).

On to `C=C(C)n1c(=O)n(C(=O)CCCCC)c2ccccc21`, for which the concentration for half-maximal inhibition (IC50) came out at 129 µg/mL (≈ 475 µM).

Turning to `C=C(C)n1c(=O)n(C(=O)C(C)C)c2ccccc21`, the IC50 amounted to 134 µg/mL (≈ 548 µM).

Regarding `C=C(C)n1c(=O)n(C(=O)C(CC)CC)c2ccccc21`, the IC50 amounted to 277 µg/mL (≈ 1020 µM).

Consider `C=C(C)n1c(=O)n(C(=O)CCC(C)C)c2ccccc21`, for which the IC50 was 335 µg/mL (≈ 1230 µM).

Regarding `C=C(C)n1c(=O)n(C(=O)Cc2ccccc2)c2ccccc21`, the IC50 was 168 µg/mL (≈ 576 µM).

Turning to `C=C(C)n1c(=O)n(C(=O)Cc2ccc(Cl)cc2)c2ccccc21`, the IC50 is 17.3 µg/mL (≈ 52.8 µM).

As for `C=C(C)n1c(=O)n(C(=O)Cc2ccc3ccccc3c2)c2ccccc21`, the concentration for half-maximal inhibition (IC50) is greater than 500 µg/mL.

As to `C=C(C)n1c(=O)n(C(=O)CCc2ccccc2)c2ccccc21`, the IC50 came out at 126 µg/mL (≈ 410 µM).

As to `C=C(C)n1c(=O)n(C(=O)C(CC)c2ccccc2)c2ccccc21` (configuration not stated), the IC50 was 186 µg/mL (≈ 580 µM).

As for `C=C(C)n1c(=O)n(C(=O)Cc2ccc(OC)cc2)c2ccccc21`, the IC50 stood at 118 µg/mL (≈ 366 µM).

For `C=C(C)n1c(=O)n(C(=O)COc2ccccc2)c2ccccc21`, the IC50 worked out at 303 µg/mL (≈ 983 µM).

On to `C=C(C)n1c(=O)n(C(=O)COc2ccc(Cl)cc2)c2ccccc21`, for which the IC50 was 108 µg/mL (≈ 315 µM).

Turning to `C=C(C)n1c(=O)n(C(=O)CCCc2c[nH]c3ccccc23)c2ccccc21`, the IC50 stood at 302 µg/mL (≈ 839 µM).

Consider `C=CC(=O)n1c(=O)n(C(=C)C)c2ccccc21`, for which the IC50 is 32.2 µg/mL (≈ 141 µM).

In the case of `C=C(C)C(=O)n1c(=O)n(C(=C)C)c2ccccc21`, the IC50 amounted to 64 µg/mL (≈ 264 µM).

As for `C=C(C)n1c(=O)n(C(=O)c2ccccc2)c2ccccc21`, the IC50 stood at 81.9 µg/mL (≈ 294 µM).

Turning to `C=C(C)n1c(=O)n(C(=O)c2ccc([N+](=O)[O-])cc2)c2ccccc21`, the IC50 was found to be 93.3 µg/mL (≈ 289 µM).

Regarding `C=C(C)n1c(=O)n(C(=O)c2ccccc2[N+](=O)[O-])c2ccccc21`, the IC50 was found to be 442 µg/mL (≈ 1370 µM).

In the case of `C=C(C)n1c(=O)n(C(=O)c2ccc(Cl)cc2)c2ccccc21`, the IC50 stood at 66.8 µg/mL (≈ 214 µM).

On to `C=C(C)n1c(=O)n(C(=O)c2ccccc2Cl)c2ccccc21`, for which the IC50 is 17.2 µg/mL (≈ 54.9 µM).

`C=C(C)n1c(=O)n(C(C)=O)c2ccccc21`: the IC50 is greater than 500 µg/mL.

On to `C=C(C)n1c(=O)n(C(=O)CC)c2ccccc21`, for which the 50% inhibitory concentration (IC50) was greater than 500 µg/mL.

In the case of `C=C(C)n1c(=O)n(C(=O)CCC)c2ccccc21`, the IC50 is greater than 500 µg/mL.

On to `C=C(C)n1c(=O)n(C(=O)CCCC)c2ccccc21`, for which the IC50 was found to be 254 µg/mL (≈ 984 µM).

Turning to `Cc1cc(C)nc(Nc2ccccc2)n1` [PYRIMETHANIL], the IC50 came out at 209 µg/mL (≈ 1050 µM).

The record behind these values is ChEMBL document CHEMBL3044828, “Synthesis of 1-acyl-3-isopropenylbenzimidazolone derivatives and their activity against Botrytis cinerea” (J Agric Food Chem, 2010).
